Experimental data from ChEMBL document CHEMBL1138050, “Furan-2-ylmethylene thiazolidinediones as novel, potent, and selective inhibitors of phosphoinositide 3-kinase gamma” (J Med Chem, 2006).
Calls of active or inactive are those of the source. The rule behind the calls is not given here.

Key:
[1] = target: Dual specificity mitogen-activated protein kinase kinase 7 (Homo sapiens) (UniProt O14733); experiment: Residual activity at human MKK7-beta at 10 uM in presence of 10 uM ATP relative to control
Procedure, shortened: (§1)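 Single-concentration counter-screen across a panel of 80 Ser/Thr and Tyr protein kinases. Compound was tested at 10 µM with ATP at 10 µM. Activity remaining in each kinase is expressed relative to control.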

[2] = target: Serine/threonine-protein kinase PAK 2 (Homo sapiens) (UniProt Q13177); experiment: Residual activity at human PAK2 at 10 uM in presence of 10 uM ATP relative to control; procedure, shortened: as §1
[3] = target: 3-phosphoinositide-dependent protein kinase 1 (Homo sapiens) (UniProt O15530); experiment: Residual activity at human PDK1 at 10 uM in presence of 10 uM ATP relative to control; procedure, shortened: as §1
[4] = target: Proto-oncogene tyrosine-protein kinase Src (Homo sapiens) (UniProt P12931); experiment: Residual activity at human cSRC at 10 uM in presence of 10 uM ATP relative to control; procedure, shortened: as §1
[5] = target: Inhibitor of nuclear factor kappa-B kinase subunit beta (Homo sapiens) (UniProt O14920); experiment: Residual activity at human IKK-beta at 10 uM in presence of 10 uM ATP relative to control
Procedure, shortened: (§2)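 Panel of Ser/Thr and Tyr protein kinases, each tested with 10 µM compound in the presence of 10 µM ATP; activity expressed relative to control.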

[6] = target: Dual specificity mitogen-activated protein kinase kinase 1 (Homo sapiens) (UniProt Q02750); experiment: Residual activity at human MEK1 at 10 uM in presence of 10 uM ATP relative to control; procedure, shortened: as §1
[7] = target: Serine/threonine-protein kinase D1 (Homo sapiens) (UniProt Q15139); experiment: Residual activity at human PKCmu at 10 uM in presence of 10 uM ATP relative to control; procedure, shortened: as §1
[8] = target: Ribosomal protein S6 kinase alpha-3 (Homo sapiens) (UniProt P51812); experiment: Residual activity at human Rsk3 at 10 uM in presence of 10 uM ATP relative to control; procedure, shortened: as §1
[9] = target: Mitogen-activated protein kinase 11 (Homo sapiens) (UniProt Q15759); experiment: Residual activity at human SAPK2b at 10 uM in presence of 10 uM ATP relative to control; procedure, shortened: as §1
[10] = target: Tyrosine-protein kinase SYK (Homo sapiens) (UniProt P43405); experiment: Residual activity at human Syk at 10 uM in presence of 10 uM ATP relative to control; procedure, shortened: as §1
[11] = test system: RAW264.7; experiment: Inhibition of C5a-mediated PKB/Akt phosphorylation in mouse Raw264 macrophage; type: functional, cell-based
Procedure, shortened: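 Raw-264 murine macrophages starved 3 h in serum-free medium, pretreated 30 min with inhibitor or DMSO, then stimulated 5 min with 50 nM C5a. Phospho-Ser-473 Akt measured by ELISA. Concentration-response; IC50. Mean ± standard deviation of four independent experiments done in triplicate.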

[12] = test system: Mast cell; experiment: Inhibition of SCF-induced PKB/Akt phosphorylation in mouse mast cells at 10 uM; type: functional, cell-based
Procedure, shortened: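 Bone marrow mast cells from 4- to 8-week-old wild-type mice, derived ≥4 weeks in 20 ng/mL SCF plus 20 ng/mL IL-3 and confirmed c-kit+ by FACS. Cells at 2.5 × 10^6/mL starved 24 h without SCF/IL-3, preincubated 20 min with compound or 1% DMSO, stimulated 15 min at 37 °C with 20 ng/mL SCF. Fixed in 1.5% paraformaldehyde, permeabilized with 0.2% Triton X-100, phospho-Ser-473 Akt read by FACS.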

[13] = test system: Monocyte; experiment: Inhibition of MCP1-induced chemotaxis of mouse primary monocytes; type: functional, cell-based
Procedure, shortened: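 Cells were starved and pretreated with inhibitor or DMSO, then chemotaxis was induced with MCP-1 (10^-9 M). Primary mouse monocytes: 10^7 5-day bone-marrow-derived monocytes in medium with 0.5% BSA and compound, placed in the upper chamber of a 5 µm transwell. MCP-1 plus compound in the lower chamber. After 3 h at 37 °C, 5% CO2, cells in the lower chamber were counted. IC50.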

[14] = target: Cyclin-dependent kinase 5/CDK5 activator 1 (Homo sapiens) (UniProt Q00535+Q15078); experiment: Residual activity at human CDK5/p35 at 10 uM in presence of 10 uM ATP relative to control; type: protein-complex assay; procedure, shortened: as §2
[15] = target: T1, Phosphatidylinositol 4,5-bisphosphate 3-kinase catalytic subunit delta isoform (Homo sapiens, UniProt O00329); experiment: Inhibition of human PI3Kdelta
T1 sequence (O00329 whole entry): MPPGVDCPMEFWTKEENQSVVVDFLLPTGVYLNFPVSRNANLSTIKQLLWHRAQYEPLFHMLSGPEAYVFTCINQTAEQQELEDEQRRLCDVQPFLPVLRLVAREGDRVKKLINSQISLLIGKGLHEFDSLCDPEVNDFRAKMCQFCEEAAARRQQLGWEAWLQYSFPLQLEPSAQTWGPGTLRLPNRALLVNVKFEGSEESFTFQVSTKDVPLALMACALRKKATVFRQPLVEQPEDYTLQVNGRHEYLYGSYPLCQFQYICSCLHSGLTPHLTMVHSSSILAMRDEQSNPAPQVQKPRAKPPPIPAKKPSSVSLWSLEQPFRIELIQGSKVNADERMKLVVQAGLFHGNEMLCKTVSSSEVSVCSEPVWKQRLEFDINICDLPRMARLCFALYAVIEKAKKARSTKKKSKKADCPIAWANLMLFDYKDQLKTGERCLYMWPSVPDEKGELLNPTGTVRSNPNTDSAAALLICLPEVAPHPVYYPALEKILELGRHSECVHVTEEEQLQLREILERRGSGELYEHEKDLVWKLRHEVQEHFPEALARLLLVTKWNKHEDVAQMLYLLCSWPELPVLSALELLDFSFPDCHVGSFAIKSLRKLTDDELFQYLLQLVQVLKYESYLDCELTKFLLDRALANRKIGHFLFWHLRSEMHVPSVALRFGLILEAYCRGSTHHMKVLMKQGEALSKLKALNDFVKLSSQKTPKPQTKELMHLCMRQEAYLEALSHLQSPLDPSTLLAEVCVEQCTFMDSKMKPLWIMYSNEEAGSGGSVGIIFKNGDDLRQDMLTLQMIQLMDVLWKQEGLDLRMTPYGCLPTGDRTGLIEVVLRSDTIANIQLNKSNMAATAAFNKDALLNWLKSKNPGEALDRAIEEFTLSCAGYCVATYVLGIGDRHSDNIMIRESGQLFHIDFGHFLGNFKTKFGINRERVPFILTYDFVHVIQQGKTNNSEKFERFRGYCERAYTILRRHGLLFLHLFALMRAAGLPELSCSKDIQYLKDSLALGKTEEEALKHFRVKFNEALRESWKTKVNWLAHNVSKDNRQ

[16] = target: Cytoplasmic tyrosine-protein kinase BMX (Homo sapiens) (UniProt P51813); experiment: Residual activity at human Bmx at 10 uM in presence of 10 uM ATP relative to control; procedure, shortened: as §2
[17] = target: Ca2+/calmodulin-dependent protein kinase II (CaM kinase II) (Rattus norvegicus) (UniProt P11275+P08413+P15791+P11730); experiment: Residual activity at rat CaMK2 at 10 uM in presence of 10 uM ATP relative to control; type: protein assay

Sequence of 3-phosphoinositide-dependent protein kinase 1 (Homo sapiens) (O15530 whole entry): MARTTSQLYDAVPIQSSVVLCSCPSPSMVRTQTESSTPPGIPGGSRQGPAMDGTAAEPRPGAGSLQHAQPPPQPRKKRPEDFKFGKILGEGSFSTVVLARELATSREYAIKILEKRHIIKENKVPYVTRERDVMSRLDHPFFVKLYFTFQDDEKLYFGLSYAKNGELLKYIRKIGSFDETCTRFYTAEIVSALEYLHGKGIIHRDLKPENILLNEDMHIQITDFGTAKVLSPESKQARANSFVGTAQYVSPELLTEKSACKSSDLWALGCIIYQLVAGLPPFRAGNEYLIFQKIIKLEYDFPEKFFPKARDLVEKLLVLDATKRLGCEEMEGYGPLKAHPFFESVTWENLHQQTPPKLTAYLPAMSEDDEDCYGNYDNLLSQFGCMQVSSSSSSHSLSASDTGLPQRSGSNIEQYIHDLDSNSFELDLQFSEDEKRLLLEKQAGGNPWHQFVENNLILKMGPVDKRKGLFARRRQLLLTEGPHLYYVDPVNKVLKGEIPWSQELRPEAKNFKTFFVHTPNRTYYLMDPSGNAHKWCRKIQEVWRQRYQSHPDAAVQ
Sequence of Serine/threonine-protein kinase PAK 2 (Homo sapiens) (Q13177 whole entry): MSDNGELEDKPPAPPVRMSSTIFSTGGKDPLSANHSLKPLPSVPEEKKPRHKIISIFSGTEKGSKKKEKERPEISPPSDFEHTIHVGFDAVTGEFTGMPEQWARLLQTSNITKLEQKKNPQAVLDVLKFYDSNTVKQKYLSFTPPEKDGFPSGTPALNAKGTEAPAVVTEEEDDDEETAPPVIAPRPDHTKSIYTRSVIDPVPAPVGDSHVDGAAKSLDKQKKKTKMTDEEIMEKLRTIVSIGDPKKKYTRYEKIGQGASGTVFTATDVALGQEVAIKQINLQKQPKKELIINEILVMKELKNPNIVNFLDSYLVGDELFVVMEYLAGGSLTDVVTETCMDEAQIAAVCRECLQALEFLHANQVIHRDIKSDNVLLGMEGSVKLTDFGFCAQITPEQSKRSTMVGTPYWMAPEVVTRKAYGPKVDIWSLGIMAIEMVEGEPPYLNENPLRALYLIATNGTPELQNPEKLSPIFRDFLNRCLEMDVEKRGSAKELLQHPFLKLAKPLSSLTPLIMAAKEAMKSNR
Sequence of Dual specificity mitogen-activated protein kinase kinase 1 (Homo sapiens) (Q02750 whole entry): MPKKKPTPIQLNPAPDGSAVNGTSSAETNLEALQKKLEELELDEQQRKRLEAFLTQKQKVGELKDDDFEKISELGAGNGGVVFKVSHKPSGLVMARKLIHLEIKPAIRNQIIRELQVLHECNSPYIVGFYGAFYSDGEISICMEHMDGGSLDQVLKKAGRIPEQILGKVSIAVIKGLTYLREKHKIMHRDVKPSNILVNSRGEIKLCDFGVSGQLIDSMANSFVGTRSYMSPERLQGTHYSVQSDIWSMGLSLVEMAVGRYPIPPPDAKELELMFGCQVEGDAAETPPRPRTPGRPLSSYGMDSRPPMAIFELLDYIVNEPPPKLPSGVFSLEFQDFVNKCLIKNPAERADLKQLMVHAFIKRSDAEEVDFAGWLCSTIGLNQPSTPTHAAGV
Sequence of Dual specificity mitogen-activated protein kinase kinase 7 (Homo sapiens) (O14733 whole entry): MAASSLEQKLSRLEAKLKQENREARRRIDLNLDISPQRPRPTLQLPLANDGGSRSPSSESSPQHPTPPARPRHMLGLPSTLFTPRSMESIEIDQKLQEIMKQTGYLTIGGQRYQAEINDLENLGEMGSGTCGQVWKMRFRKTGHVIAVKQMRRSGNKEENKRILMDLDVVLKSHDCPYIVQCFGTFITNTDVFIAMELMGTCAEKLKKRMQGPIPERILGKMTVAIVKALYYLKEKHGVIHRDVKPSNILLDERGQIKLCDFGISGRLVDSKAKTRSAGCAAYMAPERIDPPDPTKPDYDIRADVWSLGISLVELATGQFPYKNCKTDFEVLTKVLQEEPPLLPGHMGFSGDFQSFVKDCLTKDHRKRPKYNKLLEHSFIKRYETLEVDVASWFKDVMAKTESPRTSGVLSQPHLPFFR
Sequence of Serine/threonine-protein kinase D1 (Homo sapiens) (Q15139 whole entry): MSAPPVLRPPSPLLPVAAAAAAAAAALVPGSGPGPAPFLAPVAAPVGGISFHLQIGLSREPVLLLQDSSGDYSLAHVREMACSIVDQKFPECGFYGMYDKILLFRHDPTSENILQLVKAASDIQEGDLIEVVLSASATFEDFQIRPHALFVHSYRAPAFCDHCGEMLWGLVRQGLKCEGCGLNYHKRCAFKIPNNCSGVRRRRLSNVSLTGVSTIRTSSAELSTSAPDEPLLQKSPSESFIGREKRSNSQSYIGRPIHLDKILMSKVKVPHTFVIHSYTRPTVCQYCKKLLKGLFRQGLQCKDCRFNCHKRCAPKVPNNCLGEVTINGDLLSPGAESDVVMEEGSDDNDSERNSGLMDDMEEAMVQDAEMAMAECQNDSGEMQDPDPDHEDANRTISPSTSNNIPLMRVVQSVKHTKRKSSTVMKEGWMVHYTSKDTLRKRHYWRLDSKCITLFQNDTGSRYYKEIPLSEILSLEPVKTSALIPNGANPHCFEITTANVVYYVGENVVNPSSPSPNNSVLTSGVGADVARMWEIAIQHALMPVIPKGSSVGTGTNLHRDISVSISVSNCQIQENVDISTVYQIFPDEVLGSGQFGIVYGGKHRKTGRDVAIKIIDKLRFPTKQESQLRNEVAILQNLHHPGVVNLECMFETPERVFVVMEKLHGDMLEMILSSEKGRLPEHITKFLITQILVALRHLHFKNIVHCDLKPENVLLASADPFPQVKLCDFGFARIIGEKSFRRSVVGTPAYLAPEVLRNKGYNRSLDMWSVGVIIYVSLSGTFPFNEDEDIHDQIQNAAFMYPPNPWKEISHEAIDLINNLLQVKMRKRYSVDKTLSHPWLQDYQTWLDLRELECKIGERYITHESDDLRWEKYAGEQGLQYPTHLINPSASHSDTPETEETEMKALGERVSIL
Sequence of Cyclin-dependent kinase 5/CDK5 activator 1 (Homo sapiens) (Q00535 whole entry, canonical isoform): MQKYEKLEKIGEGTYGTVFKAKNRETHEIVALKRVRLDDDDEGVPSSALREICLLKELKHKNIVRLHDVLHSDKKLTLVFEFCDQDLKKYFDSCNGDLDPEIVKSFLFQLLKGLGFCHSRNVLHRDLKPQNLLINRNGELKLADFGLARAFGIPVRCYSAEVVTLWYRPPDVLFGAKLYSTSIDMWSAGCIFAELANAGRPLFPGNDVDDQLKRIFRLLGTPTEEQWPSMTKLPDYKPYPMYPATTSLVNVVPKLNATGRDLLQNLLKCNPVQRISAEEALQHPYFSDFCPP
Sequence of Cyclin-dependent kinase 5/CDK5 activator 1 (Homo sapiens) (Q15078 99-307 partner limits assumed): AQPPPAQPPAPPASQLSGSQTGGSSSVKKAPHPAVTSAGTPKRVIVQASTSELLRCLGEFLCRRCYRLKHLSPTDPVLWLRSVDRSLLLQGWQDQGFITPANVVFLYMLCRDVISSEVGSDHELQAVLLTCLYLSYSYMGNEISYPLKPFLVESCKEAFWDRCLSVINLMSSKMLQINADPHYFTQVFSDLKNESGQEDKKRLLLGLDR
Sequence of Proto-oncogene tyrosine-protein kinase Src (Homo sapiens) (P12931 2-536 limits assumed): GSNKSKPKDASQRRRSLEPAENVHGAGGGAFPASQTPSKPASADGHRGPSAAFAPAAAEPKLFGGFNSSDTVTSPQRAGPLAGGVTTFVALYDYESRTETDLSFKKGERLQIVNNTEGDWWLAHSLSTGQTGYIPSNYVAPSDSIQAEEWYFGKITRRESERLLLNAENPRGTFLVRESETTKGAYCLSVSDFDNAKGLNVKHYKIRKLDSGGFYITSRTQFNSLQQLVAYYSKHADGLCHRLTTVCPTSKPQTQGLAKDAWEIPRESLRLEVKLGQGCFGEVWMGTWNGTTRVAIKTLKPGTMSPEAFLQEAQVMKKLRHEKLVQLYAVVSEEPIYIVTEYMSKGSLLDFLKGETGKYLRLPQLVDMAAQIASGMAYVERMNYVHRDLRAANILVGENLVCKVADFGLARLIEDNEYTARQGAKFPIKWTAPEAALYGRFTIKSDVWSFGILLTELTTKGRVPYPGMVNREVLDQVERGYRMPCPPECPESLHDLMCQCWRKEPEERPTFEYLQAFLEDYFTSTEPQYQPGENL
Sequence of Mitogen-activated protein kinase 11 (Homo sapiens) (Q15759 whole entry): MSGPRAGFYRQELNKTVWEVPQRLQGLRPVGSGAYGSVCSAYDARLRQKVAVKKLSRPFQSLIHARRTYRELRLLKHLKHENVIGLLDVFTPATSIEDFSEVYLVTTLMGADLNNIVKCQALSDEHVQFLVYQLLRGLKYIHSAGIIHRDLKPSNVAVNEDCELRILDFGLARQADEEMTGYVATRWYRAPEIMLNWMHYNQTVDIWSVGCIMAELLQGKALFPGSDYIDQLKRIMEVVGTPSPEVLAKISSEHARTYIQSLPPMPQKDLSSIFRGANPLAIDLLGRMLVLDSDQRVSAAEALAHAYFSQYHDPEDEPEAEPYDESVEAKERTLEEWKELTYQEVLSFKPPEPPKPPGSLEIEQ
Sequence of Inhibitor of nuclear factor kappa-B kinase subunit beta (Homo sapiens) (O14920 whole entry): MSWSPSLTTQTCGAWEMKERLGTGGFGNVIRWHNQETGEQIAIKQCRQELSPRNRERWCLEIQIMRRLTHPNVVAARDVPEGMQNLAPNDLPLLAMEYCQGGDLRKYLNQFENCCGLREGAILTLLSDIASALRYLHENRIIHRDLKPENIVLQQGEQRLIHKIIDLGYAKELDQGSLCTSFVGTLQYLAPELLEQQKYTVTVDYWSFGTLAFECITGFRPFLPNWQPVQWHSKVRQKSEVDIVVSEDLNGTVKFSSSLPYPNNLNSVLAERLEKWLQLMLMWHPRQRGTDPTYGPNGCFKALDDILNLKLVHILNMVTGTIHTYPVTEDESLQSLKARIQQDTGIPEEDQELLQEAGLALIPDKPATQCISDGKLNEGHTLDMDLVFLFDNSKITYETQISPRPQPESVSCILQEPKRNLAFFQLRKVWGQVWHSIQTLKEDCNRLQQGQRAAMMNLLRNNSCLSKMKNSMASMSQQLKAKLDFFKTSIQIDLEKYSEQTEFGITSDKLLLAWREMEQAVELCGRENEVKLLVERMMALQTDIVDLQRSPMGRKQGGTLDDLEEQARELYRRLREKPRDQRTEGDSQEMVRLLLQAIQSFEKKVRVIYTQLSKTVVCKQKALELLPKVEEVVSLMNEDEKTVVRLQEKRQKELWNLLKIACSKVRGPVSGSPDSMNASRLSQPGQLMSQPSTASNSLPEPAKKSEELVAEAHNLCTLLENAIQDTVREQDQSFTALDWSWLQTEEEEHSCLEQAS

`O=C1NC(=O)/C(=C/c2ccc(-c3ccc(F)cc3O)o2)S1` showed an Activity [1] of 2%, an Activity [2] of 178% and an Activity [3] of 104%. The Activity [4] was 66%, the Activity [5] was 89% and the Activity [6] was 96%. For the same compound, the Activity [7] was 98%, the Activity [8] was 73% and the Activity [9] was 89%. For the same compound, the Activity [10] was 93%, the IC50 [11] was 0.23 µM and the Activity [12] was “inactive”. For the same compound, the IC50 [13] was 52 µM, the Activity [14] was 83% and the IC50 [15] was 20 µM. For the same compound, the Activity [16] was 102% and the Activity [17] was 97%.
